Results published in ChEMBL document CHEMBL1212766, “Dose escalation study of the safety, tolerability, and pharmacokinetics of nemonoxacin (TG-873870), a novel potent broad-spectrum nonfluorinated quinolone, in healthy volunteers” (Antimicrob Agents Chemother, 2010).

How the values were obtained:
[1] = Clearance in healthy human assessed as recovery of unchanged drug in urine at 25 […], po administered as single dose; format: ADME, organism-based; set-up: route oral; conditions: read-out: Recovered in urine
How it was run: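 Healthy volunteers, six on drug per cohort, fasted 10 h and given one oral dose with 240 ml water, then fasted 4 h more. Urine was pooled over intervals from 0-2 to 72-96 h and stored at about −70°C. Drug was measured by solid-phase extraction and LC-MS/MS (LLOQ 200 ng/ml), giving the percent of dose recovered unchanged. Values are means (SD).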

[2] = tested on: Homo sapiens; assay: Toxicity in healthy human assessed as occurrence of contact dermatitis at 250 […], po; format: organism-based; set-up: route oral; conditions: in vivo
How it was run: (§1)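 Randomized, double-blind, placebo-controlled single ascending oral doses in healthy volunteers (cohorts of 6 active, 2 placebo; 25–1,500 mg). After a 10-h fast, dose given with 240 ml water; fasting continued 4 h. Subjects were confined to 96 h postdose. AEs were recorded throughout dosing and at follow-up, reported as number and percentage of subjects with events per treatment.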

[3] = tested on: Homo sapiens; assay: Toxicity in healthy human assessed as occurrence of contact dermatitis at 1500 […], po; format: organism-based; set-up: route oral; conditions: in vivo; how it was run: as §1
[4] = tested on: Homo sapiens; assay: Toxicity in healthy human assessed as occurrence of headache at 500 […], po; format: organism-based; set-up: route oral; conditions: in vivo
[5] = tested on: Homo sapiens; assay: Toxicity in healthy human assessed as occurrence of abdominal pain at 500 […], po; format: organism-based, Abdomen; set-up: route oral; conditions: in vivo
How it was run: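 Double-blind, placebo-controlled single ascending oral dose; two placebo and six active subjects per cohort. Adverse events were recorded throughout the dosing period and at follow-up, with confinement to 96 h after dosing. Results are reported as number and percentage of subjects with the event (n/N × 100).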

[6] = tested on: Homo sapiens; assay: AUC (0 to infinity) in healthy human at 250 […], po administered as single dose; format: ADME, organism-based, Plasma; set-up: time infinity, route oral; conditions: in vivo
[7] = tested on: Homo sapiens; assay: Clearance in healthy human at 125 […], po administered as single dose; format: ADME, organism-based; set-up: route oral; conditions: in vivo
How it was run: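 Randomized, double-blind, placebo-controlled single ascending oral dose in fasted healthy subjects (six on drug per cohort, with 240 ml water). Plasma sampled predose through 96 h and assayed by validated LC-MS/MS over 5–5,000 ng/ml. Oral clearance (CL_o) came from noncompartmental analysis, with AUC_0-∞ from linear trapezoids plus C_last/λz. Values are means (SD).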

[8] = Renal clearance in healthy human at 1000 […], po administered as single dose; format: ADME, organism-based, Kidney; set-up: route oral; conditions: in vivo, read-out: CL_renal (converted)
How it was run: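 Renal clearance (CL_r) came from noncompartmental analysis of plasma drawn through 96 h and urine collected over fixed intervals to 96 h. Subjects were fasted healthy volunteers, six per dose cohort, given one oral dose with 240 ml water. Plasma and urine were assayed by LC-MS/MS after solid-phase extraction, with urine LLOQ 200 ng/ml. Values are means (SD).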

[9] = tested on: Homo sapiens; assay: Terminal volume of distribution in healthy human at 125 mg, po administered as single dose; conditions: in vivo
[10] = tested on: Homo sapiens; assay: Terminal volume of distribution in healthy human at 500 mg, po administered as single dose; conditions: in vivo

Structure (SMILES): COc1c(N2C[C@@H](C)C[C@H](N)C2)ccc2c(=O)c(C(=O)O)cn(C3CC3)c12 [NEMONOXACIN]
- dose excreted [1]: 56.2%
- Activity [2]: 0%
- Activity [3]: 0%
- Activity [4]: 0%
- Activity [5]: 0%
- AUC [6]: 15.45 µg·h/mL
- CL [7]: 0.22 L/h/kg
- CL renal [8]: 1.4 mL/min/kg
- Vbeta [9]: 3.38 L/kg
- Vbeta [10]: 4.25 L/kg
